Data as given in ChEMBL document CHEMBL4840316, “Structure-based screening for the discovery of 1,2,4-oxadiazoles as promising hits for the development of new anti-inflammatory agents interfering with eicosanoid biosynthesis pathways” (Eur J Med Chem, 2021).
Calls of active or inactive are those of the source. No cut-off for these calls is given here.

Legend:
[1] = molecular target: T1, Prostaglandin E synthase (Homo sapiens) (UniProt O14684); assay: Inhibition of mPGES-1 obtained from IL-beta stimulated human A549 cells microsomes assessed as residual activity by measuring conversion of PGH2 to PGE2 at 10 uM by cell-free RP-HPLC method; conditions: Microsome
T1 sequence (whole entry): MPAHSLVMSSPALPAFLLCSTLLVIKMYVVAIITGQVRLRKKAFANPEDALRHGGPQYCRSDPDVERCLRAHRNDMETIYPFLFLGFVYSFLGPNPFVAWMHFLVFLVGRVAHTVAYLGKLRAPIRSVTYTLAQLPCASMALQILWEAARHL
In short: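 Microsomes from A549 cells stimulated with IL-1β (1 ng/ml) for 48 h. Diluted in 0.1 M potassium phosphate pH 7.4 with 2.5 mM glutathione. Pre-incubated 15 min on ice with compound (single 10 µM, or 0.03–10 µM for the curve) or 1% DMSO. 20 µM PGH2 added for 1 min; stopped with FeCl3/citric acid containing 11β-PGE2 standard. PGE2 measured by SPE and RP-HPLC. n = 3.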

[2] = molecular target: T2, Polyunsaturated fatty acid 5-lipoxygenase (Homo sapiens) (UniProt P09917); assay: Inhibition of 5-LO in A23187-stimulated human intact neutrophils assessed as reduction in LTB4/5-HETE formation by measuring residual activity at 10 uM measured after 20 mins by RP-HPLC method; type: tissue-based; conditions: Neutrophil
T2 sequence (whole entry): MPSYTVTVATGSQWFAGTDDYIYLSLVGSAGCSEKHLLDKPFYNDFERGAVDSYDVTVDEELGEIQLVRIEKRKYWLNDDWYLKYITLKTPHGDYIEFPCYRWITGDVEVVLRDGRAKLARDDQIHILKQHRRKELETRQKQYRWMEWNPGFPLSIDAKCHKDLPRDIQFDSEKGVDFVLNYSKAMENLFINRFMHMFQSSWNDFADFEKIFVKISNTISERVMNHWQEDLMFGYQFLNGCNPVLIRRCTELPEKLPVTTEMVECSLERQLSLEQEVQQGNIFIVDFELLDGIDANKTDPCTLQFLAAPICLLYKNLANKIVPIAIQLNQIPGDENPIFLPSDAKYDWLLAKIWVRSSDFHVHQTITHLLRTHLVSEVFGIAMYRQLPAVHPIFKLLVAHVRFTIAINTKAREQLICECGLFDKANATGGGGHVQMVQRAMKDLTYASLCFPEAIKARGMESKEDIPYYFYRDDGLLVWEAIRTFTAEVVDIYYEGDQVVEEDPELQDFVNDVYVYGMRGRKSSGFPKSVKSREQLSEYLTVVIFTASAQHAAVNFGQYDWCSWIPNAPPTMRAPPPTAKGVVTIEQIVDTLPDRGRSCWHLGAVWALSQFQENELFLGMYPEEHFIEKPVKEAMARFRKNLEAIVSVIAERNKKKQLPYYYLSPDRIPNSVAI
In short: (§1)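 Human neutrophils at 5 × 10^6/mL in PBS with 0.1% glucose and 1 mM CaCl2. Pre-incubated with compound or 0.1% DMSO for 10 min at 37 °C. Stimulated with 2.5 µM A23187, with or without 20 µM AA, for 10 min at 37 °C. Stopped with cold methanol; PGB1 internal standard. LTB4, its trans isomers and 5-HETE quantified by SPE and RP-HPLC; % of control.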

[3] = molecular target: T2, Polyunsaturated fatty acid 5-lipoxygenase (Homo sapiens); assay: Inhibition of 5-LO in A23187/AA-stimulated human intact neutrophils assessed as reduction in LTB4/5-HETE formation by measuring residual activity at 10 uM measured after 20 mins by RP-HPLC method; type: tissue-based; conditions: Neutrophil; in short: as §1
[4] = molecular target: T2, Polyunsaturated fatty acid 5-lipoxygenase (Homo sapiens); assay: Inhibition of 5-LO (unknown origin) expressed in Escherichia coli BL21 assessed as residual activity at 10 uM by RP-HPLC method relative to control
In short: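 Human recombinant 5-LO expressed in E. coli BL21 and purified on ATP-agarose. 0.5 µg enzyme in 1 mL PBS + 1 mM EDTA pre-incubated with compound or 0.1% DMSO for 10 min on ice. Reaction started with 20 µM AA and 2 mM CaCl2, run 10 min at 37 °C, stopped with ice-cold methanol. Products analysed; activity as % of control.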

[5] = molecular target: T3, Bifunctional epoxide hydrolase 2 (Homo sapiens) (UniProt P34913); assay: Inhibition of recombinant human sEH expressed in sf9 insect cells assessed as residual activity at 10 uM using PHOME as substrate preincubated for 15 mins followed by substrate addition and measured after 60 mins relative to control; conditions: time 75.0 min
T3 sequence (whole entry): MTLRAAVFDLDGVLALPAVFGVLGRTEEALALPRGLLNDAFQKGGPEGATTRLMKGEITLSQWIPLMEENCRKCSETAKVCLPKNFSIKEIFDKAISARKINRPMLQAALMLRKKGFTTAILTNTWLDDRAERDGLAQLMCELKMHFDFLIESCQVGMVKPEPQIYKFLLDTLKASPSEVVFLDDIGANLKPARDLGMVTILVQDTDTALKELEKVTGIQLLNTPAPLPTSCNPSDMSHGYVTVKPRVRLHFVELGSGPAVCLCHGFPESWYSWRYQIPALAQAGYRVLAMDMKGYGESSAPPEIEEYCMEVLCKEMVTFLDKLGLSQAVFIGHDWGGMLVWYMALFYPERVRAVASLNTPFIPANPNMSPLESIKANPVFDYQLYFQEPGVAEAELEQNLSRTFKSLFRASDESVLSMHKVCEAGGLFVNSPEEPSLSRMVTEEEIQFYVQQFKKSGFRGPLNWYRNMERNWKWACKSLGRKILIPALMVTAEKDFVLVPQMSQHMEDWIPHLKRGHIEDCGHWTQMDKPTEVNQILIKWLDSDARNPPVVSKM
In short: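 Human recombinant sEH from baculovirus-infected Sf9 cells, affinity-purified. Diluted in 25 mM Tris pH 7 with 0.1 mg/mL BSA. Pre-incubated 15 min at room temperature with 10 µM compound or 0.1% DMSO. 50 µM PHOME added, run 60 min at room temperature, stopped with ZnSO4. Fluorescence read at ex 330 / em 465 nm.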

Monocyte = assay: Cytotoxicity against human monocyte cells assessed as cell viability at 10 uM measured after 24 hrs by MTT assay; type: cell-based
In short: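 Human monocytes isolated from PBMC by adherence, 0.2 × 10^6 per well in buffer. Exposed to 10 µM compound or 0.5% DMSO for 24 h (37 °C, 5% CO2). MTT for 2 h, then SDS lysis (10%, pH 4.5) for 17 h. Absorbance read at 570 nm; viability as % of vehicle, n = 3.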

A549 = assay: Cytotoxicity against human A549 cells assessed as cell viability at 10 uM measured after 48 hrs by MTT assay; type: cell-based; conditions: a549, 48 h
In short: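 A549 cells in DMEM + 10% FBS, 2 × 10^4 per well, seeded in triplicate. Exposed to 10 µM compound or 0.1% DMSO for 48 h at 37 °C, 5% CO2. MTT added for 1 h, formazan dissolved in DMSO, absorbance read at 570 nm. Viability given as % of vehicle, n = 3.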

[6] = molecular target: Prostaglandin G/H synthase 1 (Ovis aries) (UniProt P05979); assay: Inhibition of ovine COX-1 assessed as residual activity at 10 uM using arachidonic acid as substrate preincubated for 5 mins by RP-HPLC method relative to control; conditions: time 10.0 min
Chain of Prostaglandin G/H synthase 1 (Ovis aries) (P05979 whole entry, looked up): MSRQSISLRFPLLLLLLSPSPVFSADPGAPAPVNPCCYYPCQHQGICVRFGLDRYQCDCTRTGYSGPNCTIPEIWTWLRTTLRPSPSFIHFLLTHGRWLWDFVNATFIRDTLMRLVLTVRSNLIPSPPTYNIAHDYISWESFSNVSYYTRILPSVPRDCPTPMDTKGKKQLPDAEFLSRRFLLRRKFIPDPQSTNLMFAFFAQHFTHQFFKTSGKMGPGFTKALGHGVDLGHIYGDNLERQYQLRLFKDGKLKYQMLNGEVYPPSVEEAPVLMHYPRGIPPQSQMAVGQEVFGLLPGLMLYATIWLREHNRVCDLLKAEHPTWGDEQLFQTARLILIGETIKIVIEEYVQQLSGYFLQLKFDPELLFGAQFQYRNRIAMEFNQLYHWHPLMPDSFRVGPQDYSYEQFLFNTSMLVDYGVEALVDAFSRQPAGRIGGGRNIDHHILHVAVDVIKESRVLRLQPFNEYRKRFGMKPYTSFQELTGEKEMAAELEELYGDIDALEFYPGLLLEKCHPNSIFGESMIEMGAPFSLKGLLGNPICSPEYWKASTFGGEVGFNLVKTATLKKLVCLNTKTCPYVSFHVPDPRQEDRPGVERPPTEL

Mus musculus [7] = assay: Antiinflammatory activity in zymosan-induced CD-1 mouse peritonitis model assessed as reduction in zymosan-induced IL-6 level in peritoneal exudate at 3 mg/kg, ip treated with compound for 30 mins after 4 to 24 hrs zymosan stimulation by ELISA; type: functional, organism-based
Mus musculus [8] = assay: Antiinflammatory activity in zymosan-induced CD-1 mouse peritonitis model assessed as reduction in zymosan-induced neutrophil recruitment at 10 mg/kg, ip treated with compound for 30 mins after 4 hrs zymosan stimulation by ELISA; type: functional, organism-based
In short: (§2)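 Male CD-1 mice (10–14 wk, 25–30 g), n = 6/group, injected i.p. with boiled zymosan A (500 mg/kg in PBS). Compound (0.1–10 mg/kg, DMSO/saline 1:3) given i.p. 30 min afterwards. Peritoneal lavage with 2 mL PBS at 4 or 24 h. Total leukocytes counted by automated counter with trypan blue, normalized to exudate. Mean ± S.D.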

Mus musculus [9] = assay: Antiinflammatory activity in zymosan-induced CD-1 mouse peritonitis model assessed as reduction in zymosan-induced neutrophil recruitment at 10 mg/kg, ip treated with compound for 30 mins after 24 hrs zymosan stimulation by ELISA; type: functional, organism-based; in short: as §2
Mus musculus [10] = assay: Antiinflammatory activity in zymosan-induced CD-1 mouse peritonitis model assessed as reduction in zymosan-induced IL-1beta level in peritoneal exudate at 3 mg/kg, ip treated with compound for 30 mins after 4 to 24 hrs zymosan stimulation by ELISA; type: functional, organism-based
Mus musculus [11] = assay: Antiinflammatory activity in zymosan-induced CD-1 mouse peritonitis model assessed as reduction in zymosan-induced TNF-alpha level in peritoneal exudate at 3 mg/kg, ip treated with compound for 30 mins after 4 to 24 hrs zymosan stimulation by ELISA; type: functional, organism-based

Compound	Activity [1] [%]	Activity [2] [%]	Activity [3] [%]	other results
N[C@H](c1ccc(O)cc1)c1nc(-c2ccc(-c3ccsc3)cc2)no1	67.6	47.5	50.3	
CC(c1ccc(O)cc1)c1nc(-c2ccc(-c3ccsc3)cc2)no1 (configuration not stated)	62.9	6.02	7.54	Activity [4]: 61.8%; Activity [5]: > 50%; Activity (Monocyte): Non-Toxic; Activity (A549): Non-Toxic; Activity [6]: 22.5%
CC(=O)N1C[C@H](O)C[C@H]1c1nc(-c2ccc(-c3ccsc3)cc2)no1	82.2	92.6	89.5	
OCc1ccc(Cc2nc(-c3ccc(-c4ccsc4)cc3)no2)cc1	93.1	73.6	65.2	
c1cc(-c2nc(-c3ccc(-c4ccsc4)cc3)no2)c2cc[nH]c2c1	63.2	59.7	99.3	
C[C@@H]1C[C@H]2[C@@H]3CCC4=CC(=O)C=C[C@]4(C)[C@@]3(F)[C@@H](O)C[C@]2(C)[C@@]1(O)C(=O)CO				Activity (Mus musculus [7]): Active; Activity (Mus musculus [8]): Active; Activity (Mus musculus [9]): Active; Activity (Mus musculus [10]): Active; Activity (Mus musculus [11]): Active
Oc1cccc(-c2nc(-c3ccc(-c4ccsc4)cc3)no2)c1	84.1	> 100	> 100	
Nc1ccc(O)c(-c2nc(-c3ccc(-c4ccsc4)cc3)no2)c1	81.9	84.3	29.6	
CC(N)(Cc1ccc(O)cc1)c1nc(-c2ccc(-c3ccsc3)cc2)no1 (configuration not stated)	84.7	78	61.3	
N[C@@H](Cc1ccc(O)cc1)c1nc(-c2ccc(-c3ccsc3)cc2)no1	82.7	95	74.4	
